ChEMBL document CHEMBL1629499, “Synthesis, crystal structure and biological evaluation of novel 2-(5-(hydroxymethyl)-3-phenyl-1H-pyrazol-1-yl)-1-phenylethanol derivatives” (Eur J Med Chem, 2010)
Active and inactive are the calls of the source. No cut-off for these calls is given here.

What was measured:
Assay type in all cases: functional, cell-based
A549 [1] = assay: Anticancer activity against human A549 cells assessed as upregulation of LC3-2 expression at 60 uM after 48 hrs by Western blot analysis
Method in brief: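 After 48 h treatment, A549 cells washed in ice-cold PBS and lysed in 0.5% SDS buffer (25 mM Tris-HCl pH 7.5, EDTA, NaCl, PMSF, protease inhibitors). Protein measured by Bradford. Equal protein run on 15% SDS-PAGE, transferred to PVDF, probed overnight at 4 °C with primary antibody, β-actin as loading control. HRP secondary, chemiluminescent detection on film, bands quantified by densitometry.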

A549 [2] = assay: Induction of apoptosis in human A549 cells assessed as morphological changes at 60 uM after 48 hrs by Hoechst 33258 staining-based fluorescence microscopy
Method in brief: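 A549 cells exposed 48 h, stained with Hoechst 33258 and examined by fluorescence microscopy for chromatin condensation and nuclear DNA fragmentation.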

A549 [3] = assay: Induction of necrosis in human A549 cells assessed as LDH release at 60 uM after 48 hrs
Method in brief: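 LDH activity measured in culture medium of A549 cells after 48 h exposure and compared with control cells.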

A549 [4] = assay: Cell cycle arrest in human A549 cells assessed as accumulation in G1 phase at 60 uM after 48 hrs using propidium iodide staining by flow cytometry (reference value: 22%)
A549 [5] = assay: Anticancer activity against human A549 cells assessed as cell viability at 60 uM after 48 hrs by phase contrast microscopy
Method in brief: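 A549 lung cancer cells grown in RPMI 1640 with 10% bovine calf serum and 80 U/ml gentamicin at 37 °C, 5% CO2, seeded at 6250/cm². After 48 h exposure, cells inspected by phase contrast microscopy for morphology and cell number.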

Row | SMILES | Activity (A549 [1]) | Activity (A549 [2]) | Activity (A549 [3]) | Activity (A549 [4]) | Activity (A549 [5])
1 | COc1ccc(-c2cc(CO)n(CC(O)c3ccc(Cl)cc3)n2)cc1 (stereo unspecified) | Active | inactive | inactive | inactive | 
2 | OCc1cc(-c2ccc(Cl)cc2)nn1CC(O)c1ccc(Cl)cc1 (stereo unspecified) | Active | inactive | inactive |  | 
3 | OCc1cc(-c2ccc(Cl)cc2)nn1CC(O)c1ccccc1 (stereo unspecified) |  |  |  |  | inactive
4 | OCc1cc(-c2ccccc2)nn1CC(O)c1ccccc1 (stereo unspecified) |  |  |  |  | inactive
5 | COc1ccc(C(O)Cn2nc(-c3ccccc3)cc2CO)cc1 (stereo unspecified) |  |  |  |  | inactive
6 | OCc1cc(-c2ccccc2)nn1CC(O)c1ccc(Cl)cc1 (stereo unspecified) | Active | inactive | inactive |  | 
7 | COc1ccc(-c2cc(CO)n(CC(O)c3ccc(OC)cc3)n2)cc1 (stereo unspecified) |  |  |  |  | inactive
8 | COc1ccc(-c2cc(CO)n(CC(O)c3ccccc3)n2)cc1 (stereo unspecified) |  |  |  |  | inactive
9 | COc1ccc(C(O)Cn2nc(-c3ccc(Cl)cc3)cc2CO)cc1 (stereo unspecified) |  |  |  |  | inactive
